Values joined by “and” are separate entries in the source; they are usually repeats but may differ in a detail not shown here. Equal entries are not always repeated.
Key:
MT4 [1] = experiment: Concentration required to inhibit the cytopathicity of HIV-1 strain BRU by 50% in MT-4 cells (expressed in AZT equivalent); type: functional, cell-based; conditions: Homo sapiens
Procedure, shortened: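 MT-4 cells (3 × 10⁵), cultured in RPMI/10% FCS, were pretreated with compound for 1 h at 37 °C. Cells were then infected with HIV-1 BRU (MOI 0.1 CCID/cell) for 1 h, washed three times and cultured 7 days with or without compound, with medium renewed on day 3. Cytopathicity was scored microscopically, in duplicate. Final DMSO was <2%, with DMSO-matched standard assays.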

MT4 [2] = experiment: Concentration required to cause 50% death of uninfected MT-4 cells (expressed in AZT equivalent); type: functional, Homo sapiens
Procedure, shortened: (§1)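 Uninfected MT-4 cells were exposed to compound. Growth was followed and viability measured by trypan blue exclusion, or as viability of mock-infected cells on day 5. CC50 is the concentration giving 50% cell death.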

[3] = half life required for 50% hydrolysis of compound to AZT upon incubation in NHS; type: ADME, organism-based; conditions: human, NHS (human serum)
Procedure, shortened: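 Incubation at 37 °C in normal human serum. Samples were quenched with ice-cold methanol, centrifuged and filtered, then run on HPLC at 267 nm. t1/2 is the time to 50% hydrolysis to AZT.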

Homo sapiens = species on record: Homo sapiens; experiment: % Nucleoside derivatives released after 48 hr of hydrolysis at pH 7.2; type: functional
Procedure, shortened: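 Incubation at 37 °C for 48 h in normal human serum (pH 7.2). Aliquots were quenched in ice-cold methanol and centrifuged, and supernatants were filtered. HPLC used a 20–100% solvent B gradient over 20 min with detection at 267 nm. Percent of AZT and succinate-AZT released was calculated from peak areas.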

MT4 [4] = experiment: Concentration required to inhibit the cytopathicity of HIV-1 strain IIIB by 50% in MT-4 cells (expressed in AZT equivalent); type: functional, cell-based; conditions: Homo sapiens
Procedure, shortened: (§2)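 MT-4 cells in RPMI 1640 with 10% heat-inactivated FCS, 2 mM L-glutamine, 0.1% bicarbonate and 20 µg/mL gentamicin were infected with HIV-1 IIIB before compound was added. Inhibition of virus-induced cytopathicity was read 5 days after infection.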

MT4 [5] = experiment: Concentration required to cause 50% death of uninfected MT-4 cells (expressed in k-carrageenan equivalent); type: functional, Homo sapiens; procedure, shortened: as §1
MT4 [6] = experiment: Concentration required to inhibit the cytopathicity of HIV-1 strain IIIB by 50% in MT-4 cells (expressed in k-carrageenan equivalent); type: functional, cell-based; conditions: Homo sapiens; procedure, shortened: as §2

| Compound | EC50 (MT4 [1]) [nM] | CC50 (MT4 [2]) | half-life [3] [h] | Release (Homo sapiens) [%] | EC50 (MT4 [4]) [nM] | CC50 (MT4 [5]) [µg/mL] | CC50 (MT4 [5]; Homo sapiens, MT4, read-out: CC50) [µg/mL] | EC50 (MT4 [6]) [µg/mL] |
| --- | --- | --- | --- | --- | --- | --- | --- | --- |
| Cc1cn([C@H]2C[C@H](N=[N+]=[N-])[C@@H](CO)O2)c(=O)[nH]c1=O [ZIDOVUDINE] | 25 | > 100000 nM and 42000 nM | – | – | – | – | – | – |
| Cc1cn([C@H]2C[C@H](N=[N+]=[N-])[C@@H](COC(=O)CCC(=O)O)O2)c(=O)[nH]c1=O | 15 | > 50000 nM and 130000 nM | 25 | 100 | 65 | – | – | – |
| CO[C@H]1O[C@@H]2CO[C@@H]([C@H]1O)[C@H]2O[C@@H]1O[C@H](CO)[C@H](OS(=O)(=O)[O-])[C@H](O[C@H]2O[C@@H]3CO[C@@H]([C@H]2O)[C@H]3O[C@@H]2O[C@H](COC(=O)CCC(=O)OC[C@H]3O[C@@H](n4cc(C)c(=O)[nH]c4=O)C[C@@H]3N=[N+]=[N-])[C@H](OS(=O)(=O)[O-])[C@H](O[C@H]3O[C@@H]4CO[C@@H]([C@H]3O)[C@H]4O[C@@H]3O[C@H](CO)[C@H](OS(=O)(=O)[O-])[C@@H](O[C@H]4O[C@@H]5CO[C@@H]([C@H]4O)[C@H]5O[C@@H]4O[C@H](CO)[C@H](OS(=O)(=O)[O-])[C@H](O[C@H]5O[C@@H]6CO[C@@H]([C@H]5O)[C@H]6O[C@@H]5O[C@H](COC(=O)CCC(=O)OC[C@H]6O[C@@H](n7cc(C)c(=O)[nH]c7=O)C[C@@H]6N=[N+]=[N-])[C@H](OS(=O)(=O)[O-])[C@H](O[C@H]6O[C@@H]7CO[C@@H]([C@H]6O)[C@H]7O[C@@H]6O[C@H](CO)[C@H](OS(=O)(=O)[O-])[C@@H](O[C@H]7O[C@@H]8CO[C@@H]([C@H]7O)[C@H]8O[C@@H]7O[C@H](CO)[C@H](OS(=O)(=O)[O-])[C@H](O[C@H]8O[C@@H]9CO[C@@H]([C@H]8O)[C@H]9O[C@@H]8O[C@H](COC(=O)CCC(=O)OC[C@H]9O[C@@H](n%10cc(C)c(=O)[nH]c%10=O)C[C@@H]9N=[N+]=[N-])[C@H](OS(=O)(=O)[O-])[C@H](O[C@H]9O[C@@H]%10CO[C@@H]([C@H]9O)[C@H]%10O[C@@H]9O[C@H](CO)[C@H](OS(=O)(=O)[O-])[C@H](C)[C@H]9O)[C@H]8O)[C@H]7O)[C@H]6O)[C@H]5O)[C@H]4O)[C@H]3O)[C@H]2O)[C@H]1O.[Na+].[Na+].[Na+].[Na+].[Na+].[Na+].[Na+].[Na+].[Na+] | – | – | – | 39 | 109 | 300 | 300 | 1.6 |
